# This is a sample that favours compounds with a hit; in the whole collection about 2.7% have one here.
# PRMT1 FP inh – PRMT1 (human) inhibition, primary screen | Q99873 | recombinant PRMT1, activity-based probe fluorescence polarization | inhibition, % at 2.79 µM | 1.3% of 370,000 active | AID 652257;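 active means inhibition above about 21% made by adding two undisclosed values, limit read from the data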
# mABHD4 FP – ABHD4 (mouse) inhibition, primary FP screen. Q8VD66. purified mABHD4, FP-Rh probe fluorescence polarization. inhibition, % at 8.92 µM. 0.54% of 370,000 active. AID 720543;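 active means inhibition exceeding the mean over every tested compound plus 3 SD, cut at about 30% in these data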
# Target sequence (Q8VD66 whole entry, looked up): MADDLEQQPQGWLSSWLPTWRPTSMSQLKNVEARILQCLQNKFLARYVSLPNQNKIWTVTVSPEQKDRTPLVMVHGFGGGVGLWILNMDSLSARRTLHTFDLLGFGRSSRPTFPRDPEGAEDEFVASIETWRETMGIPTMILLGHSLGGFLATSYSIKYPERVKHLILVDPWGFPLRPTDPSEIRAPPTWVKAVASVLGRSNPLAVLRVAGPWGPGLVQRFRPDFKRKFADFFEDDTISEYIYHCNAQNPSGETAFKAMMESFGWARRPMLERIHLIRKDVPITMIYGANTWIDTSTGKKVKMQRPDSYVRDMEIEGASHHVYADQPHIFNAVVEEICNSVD
#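 system = mouse ABHD4 enzyme, wild type | medium = HEPES pH 7.0, NaCl, Pluronic buffer | also added = FP-Rh probe | incubation = Enzyme–compound pre-incubation 45 min, then probe 60 min, both 25 °C | technique = fluorescence polarization, excitation 525 nm, emission 598 nm, BODIPY TMR filters | controls = S159A mutant high control, sample median low control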
# SIAE primary – inhibitors of human sialic acid acetylesterase SIAE. SIAE FP-Rh probe binding, fluorescence polarization. inhibition, % at 9.66 µM. 0.69% of 370,000 active. Q9HAT2. AID 1053197;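 active means inhibition above a cutoff: mean of compounds within the control limits plus 3 SD of those, cut at about 17% in these data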
# TCR-CD3 inh – human TCR-CD3 binding inhibition | TAMRA-labeled TCR probe fluorescence, biochemical | inhibition, % at 9.4 µM | 0.37% of 360,000 active; in the data active means inhibition above about 19%;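 further: recombinant mutant TCR 2C K166C tagged with TAMRA read by polarization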
# HTRA1 inhibitor – blocks human HTRA1 serine peptidase; recombinant HTRA1, FP-rhodamine activity-based probe, fluorescence polarization; inhibition, % at 5.96 µM; 0.5% of 340,000 active; in the data active means inhibition above about 36%
# Numbers stand for hits; i = inactive; nt = no result shown.
SMILES,PRMT1 FP inh,mABHD4 FP,SIAE primary,TCR-CD3 inh,HTRA1 inhibitor
COc1cc(C=Nn2c(-c3cc(-c4ccccc4)n[nH]3)n[nH]c2=S)ccc1OC(C)=O,32.9,i,i,nt,nt
O=C(Cc1cccc2ccccc12)Nc1ccc(-c2cc3ccccc3oc2=O)cc1,i,i,i,38.0,i
O=C(CCSCCC(=O)NCc1ccco1)NCc1ccco1,24.1,i,i,i,nt
CCOc1ccc(C=NNc2ccc(S(=O)(=O)Nc3ccccc3C(=O)O)cc2[N+](=O)[O-])cc1OC,nt,nt,nt,nt,i
N=C1SCC(=O)N1c1ccccc1Cl,i,i,i,i,i
COc1cc(/C=C2\SC(=O)N(c3ccc(Cl)cc3)C2=O)cc([N+](=O)[O-])c1O,i,37,i,i,i
O=C(CSc1nnc(C2COc3ccccc3O2)o1)N1CCCC1 (centres undefined),23,i,i,i,i
O=C(Nc1nc(=O)c2ccccc2s1)c1ccc(F)cc1,48,i,i,i,i
O=C1c2ccccc2/C(=C\c2ccc(O[C@@H]3CCCCO3)cc2)N1c1ccccc1,i,i,i,i,nt
Cc1ccc(NC(=O)c2ccc3c(c2)N(CC(=O)NC(C)C)C(=O)C(C)(C)O3)cc1,i,i,i,i,i
CC(C)(C)NC(=O)[C@@H](c1cccnc1)N(C(=O)c1ccco1)c1ccc(C(C)(C)C)cc1,i,i,i,nt,nt
C[C@@H]1CN([C@@H](C)CO)C(=O)CCCn2nncc2CO[C@@H]1CN(C)C(=O)Nc1ccnc(N2CCOCC2)c1,i,i,i,i,i
O=C(NNC(=O)c1ccncc1)Nc1ccc(Br)cc1,i,i,i,i,i
CCOC(=O)Cc1csc(SCn2nnc3ccccc3c2=O)n1,i,i,i,i,i
CC1(C)CC(=O)C=C(NNC(=O)c2ccccc2)C1,i,i,i,i,i
N#C/C(=C\C=C\c1ccccc1[N+](=O)[O-])C(=O)NC1CCCCC1,nt,nt,nt,nt,i
O=C(Cc1ccc(NC(=O)C2CCCN(C(=O)c3ccccc3)C2)cc1)Nc1cccc(C(=O)N2CCCC2)c1 (centres undefined),i,i,i,i,nt
O=[N+]([O-])c1cc(CN2CCCC2)c2cccnc2c1O,nt,nt,nt,nt,54
C[C@@H]1O[C@@H](O[C@@H]2[C@@H](O)[C@H](OCCc3ccc(O)c(O)c3)O[C@H](CO)[C@H]2OC(=O)/C=C/c2ccc(O)c(O)c2)[C@H](O)[C@H](O)[C@H]1O,25,i,i,i,i
CN(C)c1nc(N)nc(CSc2nc3c(c(=O)n(C)c(=O)n3C)n2Cc2ccccc2F)n1,i,i,i,i,i
CC(C)CN(C(=O)COC(=O)CSc1ccc(Br)cc1)C1CCS(=O)(=O)C1 (centres undefined),i,i,i,i,i
COc1cc(NC(=O)COC(=O)CC(NC(C)=O)c2ccccc2)cc(OC)c1 (centres undefined),i,i,i,i,i
O=C(Oc1ccc(Cl)c2cccnc12)C12CC3CC(CC(C3)C1)C2,i,i,i,i,i
Cc1cccc(-n2c(O)c(C=Nc3ccccc3O)c3ccccc3c2=O)n1,i,i,i,40.5,i
COc1ccc(CCNC(=O)Cc2c(Cl)cccc2Cl)cc1,i,i,i,i,i
SMILES,PRMT1 FP inh,mABHD4 FP,SIAE primary,TCR-CD3 inh,HTRA1 inhibitor
Cc1ccc(S(=O)(=O)N2CCCC2CNC(=O)C(=O)NCc2ccc3c(c2)OCO3)cc1 (centres undefined),i,i,i,i,i
CC1(C)CC(=O)C(CSC(=O)c2ccccc2)C(=O)C1,24.1,i,i,i,i
C/C(=C/c1oc2ccc(O)cc2c1[N+](=O)[O-])N(C)C,24.2,i,i,i,i
COc1ccc(CCNC(=O)CSC(=O)c2ccccc2)cc1OC,22.4,i,i,i,i
O=C(C(=O)N(C1CCCCC1)C1CCCCC1)c1ccccc1,i,i,i,i,nt
Nc1nc(O)c(N=Nc2ccc(S(N)(=O)=O)cc2)c(=O)[nH]1,i,i,i,i,nt
O=C(NCc1ccccc1)[C@H]1CCCN1C(=O)[C@H]1CCCN1C(=O)c1ccc(F)cc1F,i,i,i,i,nt
Oc1c(Cl)cc(CN2CCCCC2)c2cccnc12,nt,nt,nt,nt,46
O=C(COC(=O)C12CC3CC(CC(Br)(C3)C1)C2)N1CCOCC1,i,i,i,i,i
Cc1nc2sc(C(c3ccco3)N3CCC(C)CC3)c(O)n2n1 (centres undefined),21.6,i,i,i,i
CCOC(=O)C1=CCC(c2cccc(C)c2)N(S(=O)(=O)c2ccc(C)cc2)C1 (centres undefined),i,i,i,i,nt
C=CC(=O)NC1CCCCN(C)C1=O (centres undefined),i,i,i,i,nt
O=C(CSc1cn(CCNC(=O)c2ccccc2)c2ccccc12)NCc1ccco1,i,i,18,i,i
O=C(Nc1ccc2c(c1)OCO2)c1cc2ncc(Br)cn2n1,i,i,68.4,i,i
Fc1ccccc1-c1n[nH]c(=S)n1/N=C/c1c[nH]c2ccccc12,23.6,i,i,i,i
COC(=O)c1ccc(COC(=O)CNC(=O)c2cccs2)cc1,i,i,i,i,i
C=C[C@]1(C)C=C2CC[C@H]3[C@@](C)(CCC[C@@]3(C)C(=O)O)[C@@H]2CC1,nt,nt,nt,nt,i
O=C(O[C@@H]1OC2COC(=O)c3cc(O)c(O)c(O)c3-c3c(cc(O)c(O)c3O)C(=O)O[C@@H]([C@H]1O)[C@@H]2O)c1cc(O)c(O)c(O)c1,nt,nt,nt,nt,40.6
O=C(c1ccc2c3c(cccc13)CC2)C1CCCN(Cc2cccnc2)C1 (centres undefined),i,i,i,i,i
O=C(CSC1=NC(=O)C(c2ccccc2)C(=O)N1)Nc1ccccc1[N+](=O)[O-] (centres undefined),i,i,i,i,i
COc1ccc(C(=O)/C=C(\C)Nc2ccc3c(c2)OCO3)cc1,22,i,i,i,i
O=C(O)c1ccc2c(c1)C1C=CCC1C(c1cc3c(cc1Br)OCO3)N2 (centres undefined),i,i,i,i,i
CC1CCN(c2ccc(C(=O)O)cc2NS(=O)(=O)c2ccc(F)cc2)CC1,i,i,i,nt,nt
O=C(c1ccccc1)c1cc(Cl)ccc1N1C(=O)C=CC1=O,91,i,i,i,i
COc1cc(OC)c(-c2c3cc(O)c(=O)cc-3oc3cc(O)c(O)cc23)cc1OC,23.6,i,i,i,i
SMILES,PRMT1 FP inh,mABHD4 FP,SIAE primary,TCR-CD3 inh,HTRA1 inhibitor
CCc1cccc(C)c1NC(=O)c1cccc(N(C)C)c1,23.3,i,i,i,i
CCOC(=O)[C@H](C)N1[C@H](C)[C@H](c2ccccc2)Oc2ccc(Cl)cc2S1(=O)=O,i,i,i,i,i
Cc1[nH]c(=S)c(C#N)c(-c2ccco2)c1C(=O)N(C)C,30.6,i,i,i,i
CCOC(=O)N1CCN(C(=O)CCS(=O)(=O)c2ccc(Br)s2)CC1,i,i,17.1,i,i
CCCCOc1ccc(-c2c(C(=O)Nc3ccccc3)c(C)[nH]c(=S)c2C#N)cc1,23,i,i,i,i
Cc1[nH]c2ccccc2c1/C=N/NC(=O)c1cccc(S(=O)(=O)Nc2cccc(C(F)(F)F)c2)c1,i,i,18.8,i,i
